Data as given in article PMC7561591 (European Journal of Medicinal Chemistry, 2020).

What was measured:
[1] = reference compounds of the solubility assay; cited from earlier work
[2] = Metabolic stability in human liver microsomes; format: in vitro ADME
Outline: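 Test compound (10 μM) preincubated 5 min at 37 °C with HLM (1 mg/mL) in 0.1 M phosphate buffer pH 7.4, then started with 2 mM NADPH under shaking at 37 °C. Samples at 0, 10, 20, 40 and 60 min quenched in cold acetonitrile with labetalol internal standard and centrifuged. Unchanged substrate and metabolites tracked; t1/2 and CLint from kinetic analysis.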

| SMILES | equilibrium solubility of reference compounds [1] | intrinsic clearance ([2]; HLM, kinetic analysis in WebMetabase) | half-life at 10 μM ([2]; human, liver microsomes, pH 7.4) |
| --- | --- | --- | --- |
| C[C@H]1O[C@@H](O[C@H]2[C@@H](O)C[C@H](O[C@H]3[C@@H](O)C[C@H](O[C@H]4CC[C@@]5(C)[C@H](CC[C@@H]6[C@@H]5C[C@@H](O)[C@]5(C)[C@@H](C7=CC(=O)OC7)CC[C@]65O)C4)O[C@@H]3C)O[C@@H]2C)C[C@H](O)[C@@H]1O [Digossin] | 84.0 µM |  |  |
| Cc1cc(-c2ccccc2)nc2nc(C(=O)Nc3ccccc3C(N)=O)nn12 [Compound 23] |  | 4.18 μL/min∗ mgprot | 2.77 h |
